Experimental findings from PubChem BioAssay AID488974 (NMMLSC, 2010) are described below.

This test has as its system Igrove/Jurkat-DNR chemoreversal, trypan blue viability, 7 d. Description: chemoreversal in ABCG2 cells, dose response, ABC transporter inhibitor project, paired ABCB1 counter-screen, SAR hit validation (AID 488974). The note with it: for CC50: measured here: toxicity in resistant cells alone. An outline of the steps: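 Material – drug-resistant human Igrove (ABCG2 arm) and Jurkat/DNR (ABCB1 counterscreen) cells · Also added – constant mitoxantrone or daunorubicin level · Doses – test compound dose series spanning 0.1–100 µM · Schedule – compound exposure over 7 days · Signal – trypan blue microscopy counts · Evaluation – chemo-reversal 50% viability concentration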

Each structure is given as a SMILES string. Activity calls are given as the source filed them.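 How the source made its calls: active means ratio of toxic midpoint dose to chemo-reversal midpoint dose above 10, among compounds with toxic midpoint under 15 µM; inactive means the rest.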 Where only a bound is given, the exact number is not on record here.

As for `O=C(c1cccnc1)N1CCN(c2cc(-c3ccccc3)nc3cc(-c4cccc(Cl)c4)nn23)CC1`, the EC50 was 0.13 µM (inactive) and the CC50 is 10.3 µM.
For the compound `COc1ccccc1-c1cc2nc(-c3ccccc3)cc(N3CCN(C(=O)c4ccoc4)CC3)n2n1`, the EC50 is 0.49 µM (inactive) and the CC50 came to 6.5 µM.
In the case of `COc1ccc(-c2cc3nc(-c4ccccc4)cc(N4CCN(C(=O)c5ccccc5)CC4)n3n2)cc1`, the EC50 was 0.2 µM and the CC50 worked out at 82.6 µM.
On to `Cc1nc2cc(-c3ccc(F)cc3)nn2c(N2CCN(C(=O)c3ccco3)CC2)c1C`, for which the EC50 is 0.12 µM (inactive) and the half-maximal cytotoxic concentration (CC50) is 5.33 µM.
As for `O=C(Cc1ccccc1)N1CCN(c2cc(-c3ccccc3)nc3cc(-c4cccc(Cl)c4)nn23)CC1`, the EC50 was 0.6 µM and the CC50 is greater than 100 µM.
The matching figures for `Cc1nc2cc(-c3ccc4c(c3)OCO4)nn2c(N2CCN(C(=O)c3ccoc3)CC2)c1C`: 1.63 µM and greater than 100 µM.
As to `O=C(c1ccco1)N1CCN(c2cc(-c3ccccc3)nc3cc(-c4cccc(Cl)c4)nn23)CC1`, the EC50 was 0.14 µM (inactive) and the CC50 worked out at 6 µM.
In the case of `Cc1nc2cc(-c3cccc(Cl)c3)nn2c(N2CCN(C(=O)c3ccco3)CC2)c1C`, the EC50 is 0.17 µM and the CC50 is 47.4 µM.
In the case of `O=C(c1ccoc1)N1CCN(c2cc(-c3cccnc3)nc3cc(-c4cccc(Cl)c4)nn23)CC1`, the EC50 is 0.02 µM (inactive) and the CC50 was found to be 5.77 µM.
As to `Cc1ccc(-c2cc3nc(-c4ccccc4)cc(N4CCN(C(=O)c5ccoc5)CC4)n3n2)cc1`, the EC50 is 0.45 µM and the CC50 came to 86 µM.
The matching figures for `Cc1cc(N2CCN(C(=O)c3ccco3)CC2)n2nc(-c3ccccc3)nc2n1`: 2.94 µM (inactive) and 16.2 µM.
`Cc1nc2cc(-c3cccc(Cl)c3)nn2c(N2CCN(C(=O)c3ccsc3)CC2)c1C`: the EC50 was 0.49 µM (inactive) and the CC50 was 14.9 µM.
For the compound `COc1ccc(-c2cc3nc(-c4ccccc4)cc(N4CCN(C(=O)c5ccoc5)CC4)n3n2)cc1`, the EC50 was 0.38 µM and the CC50 is greater than 100 µM.
The matching figures for `O=C(c1ccco1)N1CCN(c2cc(Cc3ccccc3)nc3cc(-c4cccc(Cl)c4)nn23)CC1`: 1.38 µM (inactive) and 10.5 µM.
The corresponding values for `O=C(c1ccncc1)N1CCN(c2cc(-c3ccccc3)nc3cc(-c4cccc(Cl)c4)nn23)CC1` are 0.15 µM and 28.3 µM.
The corresponding values for `O=C(c1ccco1)N1CCN(c2cc(-c3ccccc3)nc3cc(-c4cccc(F)c4)nn23)CC1` are 0.76 µM (inactive) and 8.25 µM.
For `O=C(c1ccco1)N1CCN(c2c3c(nc4cc(-c5cccc(F)c5)nn24)CCCC3)CC1`, the EC50 was 0.39 µM (inactive) and the CC50 was 5.77 µM.
As for `Cc1cc(N2CCN(C(=O)c3ccco3)CC2)n2nc(-c3ccc(F)cc3)cc2n1`, the EC50 was 0.14 µM and the cytotoxic concentration (CC50) came out at 40.4 µM.
For `COc1cccc(-c2cc3nc(C)c(C)c(N4CCN(C(=O)c5ccoc5)CC4)n3n2)c1`, the 50% effective concentration (EC50) is 0.76 µM and the cytotoxic concentration (CC50) was greater than 100 µM.
The corresponding values for `Cc1nc2ncnn2c(N2CCN(C(=O)c3ccco3)CC2)c1Cc1ccccc1` are 10.1 µM (inactive) and greater than 100 µM.
The corresponding values for `COc1ccc(-c2cc3nc(-c4ccccc4)cc(N4CCN(C(=O)c5ccsc5)CC4)n3n2)cc1` are 0.17 µM and 30.6 µM.
The matching figures for `O=C(c1ccoc1)N1CCN(c2cc(-c3ccccc3)nc3cc(-c4ccncc4)nn23)CC1`: 1.5 µM and 22.3 µM.
Consider `COc1ccc(-c2cc3nc(C)c(C)c(N4CCN(C(C)=O)CC4)n3n2)cc1`, for which the EC50 was 3.28 µM and the CC50 was found to be 81.7 µM.
The matching figures for `COc1cc(OC)cc(-c2cc3nc(C)c(C)c(N4CCN(C(=O)c5ccoc5)CC4)n3n2)c1`: 0.95 µM and greater than 100 µM.
The matching figures for `Cc1cc(N2CCN(C(=O)c3ccco3)CC2)n2nc(C)c(-c3ccccc3)c2n1`: 2.18 µM and 22.3 µM.
`COc1cccc(-c2cc3nc(-c4ccco4)cc(N4CCN(C(=O)c5ccoc5)CC4)n3n2)c1`: the EC50 was 1 µM and the CC50 is greater than 100 µM.
The corresponding values for `CC(=O)N1CCN(c2c(C)c(C)nc3cc(-c4cccc(F)c4)nn23)CC1` are 0.73 µM and greater than 100 µM.
On to `O=C(c1ccoc1)N1CCN(c2cc(-c3ccco3)nc3cc(-c4ccccc4)nn23)CC1`, for which the half-maximal effective concentration (EC50) is 0.31 µM and the CC50 turned out to be 18.3 µM.
For `O=C(c1ccoc1)N1CCN(c2cc(-c3ccco3)nc3cc(-c4cccc(Cl)c4)nn23)CC1`, the EC50 was 1.38 µM (inactive) and the CC50 turned out to be 10.8 µM.
Regarding `COc1cccc(-c2cc(N3CCN(C(=O)c4ccoc4)CC3)n3nc(-c4cccc(OC)c4)cc3n2)c1`, the EC50 was 0.68 µM and the CC50 is greater than 100 µM.
For `Cc1nc2cc(-c3cccc(Cl)c3)nn2c(N2CCN(C(=O)c3ccoc3)CC2)c1C`, the EC50 is 0.6 µM and the CC50 was greater than 100 µM.
For the compound `O=C(c1ccoc1)N1CCN(c2cc(-c3ccncc3)nc3cc(-c4cccc(Cl)c4)nn23)CC1`, the EC50 is 0.89 µM and the CC50 was 57.8 µM.
The corresponding values for `COc1cccc(-c2cc3nc(C)c(C)c(N4CCN(Cc5ccco5)CC4)n3n2)c1` are 0.09 µM and greater than 100 µM.
Turning to `COc1cccc(C(=O)N2CCN(c3cc(-c4ccccc4)nc4cc(-c5cccc(Cl)c5)nn34)CC2)c1`, the EC50 was 0.21 µM and the cytotoxic concentration (CC50) is greater than 101 µM.
Take `O=C(C1CCCO1)N1CCN(c2c3c(nc4cc(-c5cccc(F)c5)nn24)CCCC3)CC1` (centres undefined): the EC50 was 0.2 µM and the CC50 turned out to be 17.5 µM.
Consider `COc1ccc(-c2[nH]nc3nc(N4CCN(C(=O)c5ccoc5)CC4)cc(C(F)(F)F)c23)cc1`, for which the EC50 is 0.46 µM (inactive) and the CC50 is 1.31 µM.
With `COc1ccc(-c2cc3nc(C)c(C)c(N4CCN(C(=O)c5ccco5)CC4)n3n2)cc1`, the EC50 is 1.44 µM (inactive) and the cytotoxic concentration (CC50) is 10.5 µM.
